Data reported in ChEMBL document CHEMBL2021872, “Synthesis and biological evaluation of new potent and selective HCV NS5A inhibitors” (Bioorg Med Chem Lett, 2012).
pEC50: −log10 of the molar value.

Legend:
CCRF-CEM = experiment: Cytotoxicity against human CEM cells after 3 days; type: cell-based; conditions: 72 h
Hepatitis C virus [1] = experiment: Antiviral activity against HCV1b infected in human HuH7 cells assessed as inhibition of viral replication by RT-PCR analysis; type: functional, organism-based, Hepacivirus hominis; conditions: genotype 1b, Huh-7
Procedure, shortened: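 Huh7 cells carrying a subgenomic genotype 1b HCV replicon were treated with compound, and HCV RNA replication was measured. HCV RNA and ribosomal RNA were extracted and amplified together, and cytotoxicity in Huh7 was read at the same time. EC50 and EC90 came from dose–response curves of at least four concentrations, each run in triplicate, and are reported as means.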

Vero = experiment: Cytotoxicity against african green monkey Vero cells after 3 days; type: cell-based; conditions: chlorocebus sabaeus, 72 h
PBMC = experiment: Cytotoxicity against human PBMC after 3 days; type: cell-based; conditions: 72 h
Procedure, shortened: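 CC50 was measured in human peripheral blood mononuclear (PBM) cells, the human T-cell-derived CEM line, and African green monkey kidney epithelial Vero cells. Dose–response was fitted from at least four concentrations, each run in triplicate and reported as the mean.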

[2] = Therapeutic index, ratio of CC50 for african green monkey Vero cells to EC50 for HCV1b; type: cell-based
Procedure, shortened: (§1)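 The index is CC50/EC50. EC50 came from Huh7 cells carrying a subgenomic genotype 1b HCV replicon, with HCV RNA quantified by extraction and amplification alongside rRNA. CC50 was measured in PBM, CEM or Vero cells. Each dose–response used at least four concentrations in triplicate, and means were reported.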

[3] = Therapeutic index, ratio of CC50 for human PBMC to EC50 for HCV1b; procedure, shortened: as §1
[4] = Therapeutic index, ratio of CC50 for human CEM cells to EC50 for HCV1b; type: cell-based, CCRF-CEM; procedure, shortened: as §1
Hepatitis C virus [5] = experiment: Antiviral activity against HCV1b infected in human assessed as reduction of viral RNA level at 10 mg after 24 hrs; type: functional, Hepacivirus hominis, genotype 1b

Structure (SMILES) | CC50 (CCRF-CEM) | pEC50 (Hepatitis C virus [1]) | EC90 (Hepatitis C virus [1]) | CC50 (Vero) | CC50 (PBMC) | selectivity ratio [2] | selectivity ratio [3] | selectivity ratio [4] | Activity (Hepatitis C virus [5])
COC(=O)N[C@H](C(=O)N1CCC[C@H]1c1ncc(-c2ccc(-c3ccc(-c4ccc(-c5ccc(-c6cnc([C@@H]7CCCN7C(=O)[C@@H](NC(=O)OC)C(C)C)[nH]6)cc5)cc4)cc3)cc2)[nH]1)C(C)C | > 100 µM | 9.62 | 1 nM | > 100 µM | > 100 µM |  |  |  | 
COC(=O)N[C@H](C(=O)N1CCC[C@H]1c1ncc(-c2ccc(-c3ccc(-c4cnc([C@@H]5CCCN5C(=O)[C@@H](NC(=O)OC)C(C)C)[nH]4)s3)cc2)[nH]1)C(C)C | 48 µM | 7.04 | > 100 nM | 99 µM | 93 µM |  |  |  | 
COC(=O)N[C@H](C(=O)N1CCC[C@H]1c1ncc(-c2ccc(-c3ccc(-c4ccc(-c5cnc([C@@H]6CCCN6C(=O)[C@@H](NC(=O)OC)C(C)C)[nH]5)cc4)cc3)cc2)[nH]1)C(C)C | > 100 µM | 10.59 | 0.09 nM | > 100 µM | > 100 µM | > 4e+06 | > 4e+06 | > 4e+06 | 
COC(=O)N[C@H](C(=O)N1CCC[C@H]1c1ncc(-c2ccc(-c3cnc([C@@H]4CCCN4C(=O)[C@@H](NC(=O)OC)C(C)C)[nH]3)cc2)[nH]1)C(C)C | > 100 µM | < 9.00 |  | > 100 µM | > 100 µM |  |  |  | 
COC(=O)N[C@H](C(=O)N1CCC[C@H]1c1ncc(-c2ccc(-c3ccc(-c4ccc(-c5cnc([C@@H]6CCCN6C(=O)[C@@H](NC(=O)OC)C(C)C)[nH]5)cc4)nc3)cc2)[nH]1)C(C)C | 2.3 µM | 10.59 | 0.068 nM | 6.5 µM | 3.9 µM |  |  |  | 
COC(=O)N[C@H](C(=O)N1CCC[C@H]1c1ncc(-c2ccc(NS(=O)(=O)c3ccc(-c4cnc([C@@H]5CCCN5C(=O)[C@@H](NC(=O)OC)C(C)C)[nH]4)cc3)cc2)[nH]1)C(C)C | 13 µM | 7.00 | > 100 nM | > 100 µM | 15 µM |  |  |  | 
COC(=O)N[C@H](C(=O)N1CCC[C@H]1c1ncc(-c2ccc(-c3cn(-c4ccc(-c5cnc([C@@H]6CCCN6C(=O)[C@@H](NC(=O)OC)C(C)C)[nH]5)cc4)nn3)cc2)[nH]1)C(C)C | 5 µM | 9.70 | 0.9 nM | 35 µM | 18 µM |  |  |  | 
COC(=O)N[C@H](C(=O)N1CCC[C@H]1c1ncc(-c2ccc(-c3cccc(-c4ccc(-c5cnc([C@@H]6CCCN6C(=O)[C@@H](NC(=O)OC)C(C)C)[nH]5)cc4)c3)cc2)[nH]1)C(C)C | 3 µM | 9.10 | 2.9 nM | > 100 µM | 18 µM |  |  |  | 
COC(=O)N[C@H](C(=O)N1CCC[C@H]1c1ncc(-c2ccc(-c3ccc(-c4ccc(-c5cnc([C@@H]6CCCN6C(=O)[C@@H](NC(=O)OC)C(C)C)[nH]5)cn4)cc3)cc2)[nH]1)C(C)C | 31 µM | 9.70 | 0.7 nM | 29 µM | 5.5 µM |  |  |  | 
COC(=O)N[C@H](C(=O)N1CCC[C@H]1c1ncc(-c2ccc(-c3ccc(-c4cnc([C@@H]5CCCN5C(=O)[C@@H](NC(=O)OC)C(C)C)[nH]4)cc3)cc2)[nH]1)C(C)C |  | 11.18 | 0.023 nM |  | 19 µM |  |  |  | > 3 log10IU/ml
COC(=O)N[C@H](C(=O)N1CCC[C@H]1c1ncc(-c2ccc(Oc3ccc(-c4cnc([C@@H]5CCCN5C(=O)[C@@H](NC(=O)OC)C(C)C)[nH]4)cc3)cc2)[nH]1)C(C)C | 16 µM | 7.52 | 90 nM | 19 µM | 16 µM |  |  |  | 
COC(=O)N[C@H](C(=O)N1CCC[C@H]1c1ncc(-c2ccc(-c3ccc(-c4ccc(-c5cnc([C@@H]6CCCN6C(=O)[C@@H](NC(=O)OC)C(C)C)[nH]5)cc4)s3)cc2)[nH]1)C(C)C | 12 µM | 10.00 | 0.3 nM | > 100 µM | 26 µM |  |  |  | 
